System: Fibroblast
Assay: Multiplex assay against human fibroblast
Assay type: toxicity, cell-based
Procedure, shortened: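 Four dyes were applied at seeding to live cells: Hoechst33342, BioTracker Green Microtubule Cytoskeleton Dye, MitoTracker Red and Annexin V Alexa Fluor 680. Imaging after compound addition used a CQ1 microscope at 37°C and 5% CO2. CellPathfinder machine-learning gating then sorted cells into Hoechst high-intensity objects or normal cells, normal cells into healthy, pyknosed or fragmented nuclei, and pyknosed cells into mitotic or apoptotic, with tubulin, mitochondrial-mass and membrane-permeability phenotypes given as per cents of healthy-nucleus cells.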

[1] = 12 h, 1 µM, compound concentration 1 uM, replicate 1
[2] = 12 h, 1 µM, compound concentration 1 uM, replicate 2
[3] = 12 h, 10 µM, compound concentration 10 uM, replicate 1
[4] = 12 h, 10 µM, compound concentration 10 uM, replicate 2
[5] = 24 h, 1 µM, compound concentration 1 uM, replicate 1
[6] = 24 h, 1 µM, compound concentration 1 uM, replicate 2
[7] = 24 h, 10 µM, compound concentration 10 uM, replicate 1
[8] = 24 h, 10 µM, compound concentration 10 uM, replicate 2
[9] = 48 h, 1 µM, compound concentration 1 uM, replicate 1
[10] = 48 h, 1 µM, compound concentration 1 uM, replicate 2
[11] = 48 h, 10 µM, compound concentration 10 uM, replicate 1
[12] = 48 h, 10 µM, compound concentration 10 uM, replicate 2

## CN1CCC(C(=O)c2cccc(NC(=O)c3c(F)cc(F)cc3F)n2)CC1
[1]
  Population Apoptotic (%): 28%
  Population Fragmented Nuclei (%): 16%
  Population Healthy Nuclei (%): 64%
  Population Hoechst High Intensity Objects (%): 3%
  Population Membrane Permeable-Phenotype (%): 1%
  Population Mitochondria Different-Phenotype (%): 4%
  Population Mitotic Cells (%): 71%
  Population Normal (%): 96%
  Population Pyknosed Nuclei (%): 18%
  Population Tubulin-Different-Phenotype (%): 28%
  Total Cell Count: 153
[2]
  Population Apoptotic (%): 40%
  Population Fragmented Nuclei (%): 28%
  Population Healthy Nuclei (%): 53%
  Population Hoechst High Intensity Objects (%): 2%
  Population Membrane Permeable-Phenotype (%): 5%
  Population Mitochondria Different-Phenotype (%): 10%
  Population Mitotic Cells (%): 60%
  Population Normal (%): 97%
  Population Tubulin-Different-Phenotype (%): 43%
  Total Cell Count: 142
[3]
  Population Apoptotic (%): 32%
  Population Fragmented Nuclei (%): 12%
  Population Healthy Nuclei (%): 74%
  Population Hoechst High Intensity Objects (%): 4%
  Population Membrane Permeable-Phenotype (%): 1%
  Population Mitochondria Different-Phenotype (%): 7%
  Population Mitotic Cells (%): 67%
  Population Normal (%): 95%
  Population Pyknosed Nuclei (%): 13%
  Population Tubulin-Different-Phenotype (%): 42%
  Total Cell Count: 266
[4]
  Population Apoptotic (%): 36%
  Population Fragmented Nuclei (%): 23%
  Population Healthy Nuclei (%): 54%
  Population Membrane Permeable-Phenotype (%): 6%
  Population Mitochondria Different-Phenotype (%): 6%
  Population Mitotic Cells (%): 63%
  Population Pyknosed Nuclei (%): 22%
  Population Tubulin-Different-Phenotype (%): 63%
  Total Cell Count: 142
[5]
  Population Apoptotic (%): 45%
  Population Fragmented Nuclei (%): 12%
  Population Healthy Nuclei (%): 74%
  Population Hoechst High Intensity Objects (%): 1%
  Population Membrane Permeable-Phenotype (%): 0%
  Population Mitochondria Different-Phenotype (%): 2%
  Population Mitotic Cells (%): 55%
  Population Normal (%): 98%
  Population Pyknosed Nuclei (%): 12%
  Population Tubulin-Different-Phenotype (%): 21%
  Total Cell Count: 156
[6]
  Population Apoptotic (%): 40%
  Population Fragmented Nuclei (%): 34%
  Population Healthy Nuclei (%): 43%
  Population Membrane Permeable-Phenotype (%): 6%
  Population Mitochondria Different-Phenotype (%): 10%
  Population Mitotic Cells (%): 59%
  Population Pyknosed Nuclei (%): 21%
  Population Tubulin-Different-Phenotype (%): 45%
  Total Cell Count: 148
[7]
  Population Apoptotic (%): 54%
  Population Fragmented Nuclei (%): 13%
  Population Healthy Nuclei (%): 71%
  Population Hoechst High Intensity Objects (%): 3%
  Population Membrane Permeable-Phenotype (%): 0%
  Population Mitochondria Different-Phenotype (%): 6%
  Population Mitotic Cells (%): 45%
  Population Normal (%): 96%
  Population Pyknosed Nuclei (%): 14%
  Population Tubulin-Different-Phenotype (%): 37%
  Total Cell Count: 258
[8]
  Population Apoptotic (%): 37%
  Population Fragmented Nuclei (%): 30%
  Population Healthy Nuclei (%): 50%
  Population Hoechst High Intensity Objects (%): 2%
  Population Membrane Permeable-Phenotype (%): 5%
  Population Mitochondria Different-Phenotype (%): 8%
  Population Mitotic Cells (%): 62%
  Population Normal (%): 97%
  Population Pyknosed Nuclei (%): 19%
  Population Tubulin-Different-Phenotype (%): 65%
  Total Cell Count: 153
[9]
  Population Apoptotic (%): 71%
  Population Fragmented Nuclei (%): 16%
  Population Healthy Nuclei (%): 74%
  Population Hoechst High Intensity Objects (%): 3%
  Population Membrane Permeable-Phenotype (%): 0%
  Population Mitochondria Different-Phenotype (%): 1%
  Population Mitotic Cells (%): 28%
  Population Normal (%): 96%
  Population Pyknosed Nuclei (%): 8%
  Population Tubulin-Different-Phenotype (%): 25%
  Total Cell Count: 164
[10]
  Population Apoptotic (%): 56%
  Population Fragmented Nuclei (%): 42%
  Population Healthy Nuclei (%): 46%
  Population Hoechst High Intensity Objects (%): 2%
  Population Membrane Permeable-Phenotype (%): 5%
  Population Mitochondria Different-Phenotype (%): 5%
  Population Mitotic Cells (%): 43%
  Population Normal (%): 97%
  Population Pyknosed Nuclei (%): 10%
  Population Tubulin-Different-Phenotype (%): 67%
  Total Cell Count: 156
[11]
  Population Apoptotic (%): 71%
  Population Fragmented Nuclei (%): 17%
  Population Healthy Nuclei (%): 71%
  Population Hoechst High Intensity Objects (%): 5%
  Population Membrane Permeable-Phenotype (%): 0%
  Population Mitochondria Different-Phenotype (%): 7%
  Population Mitotic Cells (%): 28%
  Population Normal (%): 94%
  Population Pyknosed Nuclei (%): 10%
  Population Tubulin-Different-Phenotype (%): 40%
  Total Cell Count: 272
[12]
  Population Apoptotic (%): 54%
  Population Fragmented Nuclei (%): 36%
  Population Healthy Nuclei (%): 55%
  Population Hoechst High Intensity Objects (%): 3%
  Population Membrane Permeable-Phenotype (%): 3%
  Population Mitochondria Different-Phenotype (%): 3%
  Population Mitotic Cells (%): 45%
  Population Normal (%): 96%
  Population Pyknosed Nuclei (%): 7%
  Population Tubulin-Different-Phenotype (%): 69%
  Total Cell Count: 152
